Converted amounts (≈) assume the structure as drawn. The source made the active and inactive calls. No cut-off for these calls is given here.
Columns and labels:
[1] = tested on: Mycobacterium tuberculosis; test: Inhibition of recombinant Mycobacterium tuberculosis InhA expressed in Escherichia coli Rosetta (DE3) pLysS at 30 uM using 2-trans-decenoyl-N-acetylcyste-amine as substrate measured for 120 sec in presence of NADH by spectrophotometric method
How it was run: (§1)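 His-tagged InhA purified by Ni-chelate then gel filtration. Assay at 25 °C in 30 mM PIPES, 150 mM NaCl, 1 mM EDTA, pH 6.8 with 200 µM trans-2-decenoyl-N-acetylcysteamine, 100 µM NADH, 1 µg enzyme. Initial rate of A340 decrease over 120 s. DMSO 0.1%; triplicates; triclosan positive control.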

[2] = Inhibition of recombinant Mycobacterium tuberculosis InhA expressed in Escherichia coli Rosetta (DE3) pLysS using 2-trans-decenoyl-N-acetylcyste-amine as substrate in presence of NADH by spectrophotometric method; how it was run: as §1
[3] = tested on: Mycobacterium marinum; test: Antimycobacterial activity against LuxABCDE expressing Mycobacterium marinum measured after 48 hrs by luminescence based serial dilution assay; assay type: functional
How it was run: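 LuxABCDE-expressing M. marinum was grown shaking at 32°C in 7H9 with OADC to OD600 0.8-1. 10^5 bacteria per well were exposed to compounds (submicromolar to submillimolar) in 7H9 with 0.5% v/v DMSO at 32°C. Luminescence was followed for 48 h, with amikacin 10 µM as control. MIC was the lowest concentration giving significant signal reduction versus DMSO control at 48 h.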

[4] = tested on: Klebsiella pneumoniae; test: Toxicity against Klebsiella pneumoniae at 10 uM
[5] = tested on: Mycobacterium marinum; test: Antivirulence activity against Mycobacterium marinum assessed as Dictyostelium discoideum phagocytic plaque formation at 10 uM preincubated for 2 to 3 hrs followed by Dictyostelium discoideum addition measured after 5 to 9 days in presence of Klebsiella pneumoniae relative to control; assay type: functional
How it was run: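 Mixed lawn of mid-log Mm pellet resuspended in equal volume of overnight non-virulent Kp culture diluted 10-5; 50 µl spread on SM agar containing compound (10 µM), dried 2-3 h, then 103 Dictyostelium cells added. Incubated 5-9 days at 25 °C; phagocytic plaque diameter scored 0-4 versus DMSO control.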

[6] = Toxicity against Dictyostelium discoideum at 10 uM
[7] = tested on: Enterococcus faecalis; test: Antimicrobial activity against Enterococcus faecalis ATCC 29212 assessed as inhibition of bacterial growth measured after 24 hrs using p-iodonitrotetrazolium violet by broth dilution method; assay type: functional; conditions: ATCC 29212, 24 h
How it was run: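 E. faecalis ATCC 29212 in Mueller-Hinton broth. Compounds were taken up at 2 mg/ml in DMSO (stock) and doubling dilutions were made in MHB. Inoculum was 1-5 × 10^5 final, incubated 37°C for 24 h, with sterility, growth and DMSO solvent controls. Growth was read by reduction of INT (2 mg/ml solution, several hours) to formazan. MIC was the lowest concentration with no red-purple colour or visible turbidity.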

[8] = Mycobacterium marinum, 48 h, read-out: MIC

Row | Structure (SMILES) | inhibition [1] | IC50 [2] [µM] | MIC [3, 8] [µM] | Activity [4] | Activity [5] | Activity [6] | MIC [7] [µM] | MIC [3] [µM]
1 | CCCCC(C(=O)O)N1C(=O)/C(=C/c2ccc(N(C)C)c3ccccc23)SC1=S (racemic) | Active | 24.4 | 2.33 (≈ 0.999 µg/mL) |  |  |  |  | 
2 | CCN(CC)c1ccc(/C=C2\SC(=S)N([C@@H](CC(C)C)C(=O)O)C2=O)cc1 | Active | 22.4 | 2.46 (≈ 1 µg/mL) | Non-Toxic | Active | Non-Toxic |  | 
3 | Oc1cc(Cl)ccc1Oc1ccc(Cl)cc1Cl [TRICLOSAN] |  | 6.1 | 8.63 (≈ 2.5 µg/mL) |  |  |  |  | 
4 | Cc1ccc(/C=C2\SC(=S)N([C@@H](Cc3c[nH]c4ccccc34)C(=O)O)C2=O)c2ccccc12 | Active | 8.7 | 0.21 (≈ 0.0992 µg/mL) | Non-Toxic | Active | Non-Toxic | 2.6 (≈ 1.23 µg/mL) | 
5 | CN(C)c1ccc(/C=C2\SC(=S)N([C@@H](Cc3c[nH]c4ccccc34)C(=O)O)C2=O)cc1 (stereo in doubt; 12) [listing 1 of 2 here] | Active |  |  |  |  |  |  | 
6 | CN(C)c1ccc(/C=C2\SC(=S)N([C@@H](Cc3c[nH]c4ccccc34)C(=O)O)C2=O)c2ccccc12 | Active | 19.1 | 1.99 (≈ 0.998 µg/mL) | Non-Toxic | Active | Non-Toxic |  | 
7 | CN(C)c1ccc(/C=C2\SC(=S)N([C@@H](Cc3c[nH]c4ccccc34)C(=O)O)C2=O)cc1 (stereo in doubt; 24) [listing 1 of 2 here] | Active |  |  |  | Active |  |  | 
8 | O=C(O)[C@H](Cc1c[nH]c2ccccc12)N1C(=O)/C(=C/c2c3ccccc3c(Cl)c3ccccc23)SC1=S | Active | 2.9 | 184 (≈ 100 µg/mL) | Non-Toxic | Active | Non-Toxic | 0.57 (≈ 0.31 µg/mL) | 
9 | CN(C)c1ccc(/C=C2\SC(=S)N([C@@H](Cc3c[nH]c4ccccc34)C(=O)O)C2=O)cc1 (stereo in doubt; 24) [listing 2 of 2 here] |  | 14.7 |  | Non-Toxic |  | Non-Toxic |  | 2.08 (≈ 0.939 µg/mL)
10 | CC(C)C[C@H](C(=O)O)N1C(=O)/C(=C/c2ccc(N(C)C)c3ccccc23)SC1=S | Active |  |  |  |  |  |  | 
11 | NCC[C@H](O)C(=O)N[C@@H]1C[C@H](N)[C@@H](O[C@H]2O[C@H](CN)[C@@H](O)[C@H](O)[C@H]2O)[C@H](O)[C@H]1O[C@H]1O[C@H](CO)[C@@H](O)[C@H](N)[C@H]1O [AMIKACIN] |  |  | 1.7 (≈ 0.996 µg/mL) |  |  |  |  | 
12 | CC(C)C[C@@H](C(=O)O)N1C(=O)/C(=C/c2ccc(N(C)C)c3ccccc23)SC1=S | Active |  |  |  |  |  |  | 
13 | CCCc1ccc(/C=C2\SC(=S)N([C@@H](Cc3c[nH]c4ccccc34)C(=O)O)C2=O)cc1 | Active | 13 | 22.2 (≈ 10 µg/mL) | Non-Toxic | Active | Non-Toxic |  | 
14 | O=C(O)[C@@H](Cc1c[nH]c2ccccc12)N1C(=O)/C(=C/c2ccc(N(CCCl)CCCl)cc2)SC1=S | Active | 15.2 | 18.3 (≈ 10 µg/mL) | Non-Toxic | Active | Non-Toxic |  | 
15 | O=C(O)[C@H](Cc1c[nH]c2ccccc12)N1C(=O)/C(=C/c2ccc(Cl)cc2)SC1=S | Active | 19.7 | 21.1 (≈ 9.32 µg/mL) | Non-Toxic | Active | Non-Toxic |  | 
16 | CN(C)c1ccc(/C=C2\SC(=S)N([C@@H](Cc3c[nH]c4ccccc34)C(=O)O)C2=O)cc1 (stereo in doubt; 12) [listing 2 of 2 here] |  | 28.6 |  |  |  |  |  | 22.17 (≈ 10 µg/mL)
17 | Cc1ccc(/C=C2\SC(=S)N([C@H](Cc3c[nH]c4ccccc34)C(=O)O)C2=O)c2ccccc12 | Active | 11 | 2.11 (≈ 0.997 µg/mL) | Non-Toxic | Active | Non-Toxic | 5.2 (≈ 2.46 µg/mL) | 
18 | CCCc1ccc(/C=C2\SC(=S)N([C@H](Cc3c[nH]c4ccccc34)C(=O)O)C2=O)cc1 | Active | 13 | 55.5 (≈ 25 µg/mL) | Non-Toxic | Active | Non-Toxic |  | 
19 | O=C(O)[C@H](Cc1c[nH]c2ccccc12)N1C(=O)/C(=C/c2ccc(Cl)cc2Cl)SC1=S | Active | 9.5 | 21 (≈ 10 µg/mL) | Non-Toxic | Active | Non-Toxic |  | 
20 | CC(C)CC(N1C(=O)/C(=C/c2ccc(N(C)C)c3ccccc23)SC1=S)P(=O)(O)O (configuration not stated) | Active | 19.1 | 21.6 (≈ 10 µg/mL) | Non-Toxic | Active | Non-Toxic |  | 
21 | O=C(O)[C@H](Cc1c[nH]c2ccccc12)N1C(=O)/C(=C/c2ccc(N(CCCl)CCCl)cc2)SC1=S | Active | 12.2 | 1.82 (≈ 0.998 µg/mL) | Non-Toxic | Active | Non-Toxic |  | 

From ChEMBL document CHEMBL3861953 (J Med Chem, 2016)
